For 5 compounds, IC50 results are on record in ChEMBL document CHEMBL3098105, “7,7'-Diazaindirubin--a small molecule inhibitor of casein kinase 2 in vitro and in cells” (Bioorg Med Chem, 2014).

By IC50 is commonly meant the point on the concentration scale where inhibition reaches its midpoint. Read a low IC50 as greater potency.

Common to all, as to format: functional, cell-based
The nature of test [1]: Antiproliferative activity against human LXFL 529L cells after 3 days by SRB assay. The note with it: 72 h. An outline of the steps: (§1)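 Cells grown at 37 °C, 5% CO2, with 10% heat-inactivated FBS: LXFL529L in RPMI 1640, MCF7 and HT29 in DMEM. Seeded, allowed 24 h growth, then exposed to the drug at various concentrations for 3 days in serum medium. Fixed with TCA for 1 h at 4 °C, stained with 0.4% SRB, eluted in 10 mM Tris pH 10.5, read at 570 nm as % T/C. IC50 taken from dose–response curves of at least three independent experiments.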

In test [2] the test system is HT-29. Description: Antiproliferative activity against human HT-29 cells after 3 days by SRB assay. The conditions noted are these: HT-29, 72 h. An outline of the steps:
as §1
A general note: Sulforhodamine B stains cellular protein and so reports cell mass.

Test [3] relates to MCF7. Description: Antiproliferative activity against human MCF7 cells after 3 days by SRB assay. The conditions noted are these: MCF7, 72 h. An outline of the steps: as §1

Where only a bound is given, the exact number is not on record here.

With `O=C1Nc2ncccc2/C1=C1\C(=O)Nc2ncccc21`, the half-inhibitory concentration (IC50) in test [1], in test [2] and in test [3] was greater than 100 µM each time.
Take `O=C1Nc2ccccc2/C1=C1/Nc2ccccc2C1=O` [INDIRUBIN]: the IC50 was 9.9 µM in test [1] and 4 µM in test [3].
As to `O=C1Nc2ncccc2/C1=C1/Nc2ccccc2C1=O`, the figures for the IC50 in test [1], in test [2] and in test [3] were 2.9 µM, greater than 10 µM and 3 µM, respectively.
The like results for `O=C1Nc2ccccc2/C1=C1/Nc2ncccc2C1=O` were, in that order, 4.4 µM, greater than 10 µM and 5 µM.
On to `O=C1/C(=C2\Nc3ncccc3C2=O)Nc2ncccc21`, for which the IC50 in test [1], in test [2] and in test [3] was greater than 100 µM in each case.
